Among the data in ChEMBL document CHEMBL1944571, “A bright approach to the immunoproteasome: development of LMP2/β1i-specific imaging probes” (Bioorg Med Chem, 2012) are Activity values, retold here.

Assay [1] has as its target T1, Proteasome subunit beta type-9 (Homo sapiens) (UniProt P28065).
T1 sequence (whole entry): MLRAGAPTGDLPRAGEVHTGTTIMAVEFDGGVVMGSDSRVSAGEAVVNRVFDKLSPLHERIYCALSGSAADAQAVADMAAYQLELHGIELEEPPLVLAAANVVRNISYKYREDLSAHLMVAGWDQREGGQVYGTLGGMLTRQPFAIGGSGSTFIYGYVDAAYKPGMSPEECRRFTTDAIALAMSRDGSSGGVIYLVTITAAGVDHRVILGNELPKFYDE
Description: Binding affinity to LMP2/beta1i in human PC3 cells at 30 uM after 4 hrs by fluorescence microscopy analysis in presence of UK101-Lys-Cbz treated 1.5 hrs before compound treatment. It is filed as cell-based. The settings on record: PC-3.

Assay [2] deals with T1, Proteasome subunit beta type-9 (Homo sapiens). Description: Effect on LMP2/beta1i cellular distribution in human PC3 cells after 4 hrs by fluorescence microscopy analysis in presence of UK101 treated 1.5 hrs before compound treatment. The note with it: PC-3. It counts as cell-based. In a few lines:
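PC-3 cells were grown on coverslips for 24–48 h, pretreated for 1.5 h with DMSO or 5 μM competitor, then given 15 μM probe for 4 h. Cells were washed, fixed in 4% paraformaldehyde, permeabilized with 0.2% Triton, and blocked. Where indicated, cells were stained with anti-LMP2 antibody, mounted with DAPI, and imaged by fluorescence microscopy, with intensity normalized to control.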

Assay [3] has the same target. The assay can be described thus: Binding affinity to LMP2/beta1i in human PC3 cells at 15 uM after 4 hrs by fluorescence microscopy analysis in presence of UK101 treated 1.5 hrs before compound treatment. The settings on record: PC-3.
The target is the same in assay [4]. The assay can be described thus: Binding affinity to LMP2/beta1i in human PC3 cells at 30 uM after 4 hrs by gel-fluorescence assay in presence of UK101-Lys-Cbz treated 1.5 hrs before compound treatment. It counts as cell-based. The note with it: PC-3. In short, it runs like this: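 PC-3 cells were pretreated for 1.5 h with DMSO or 20 μM competitor, then incubated with 30 μM fluorescent probe for a further 4 h. Lysates were resolved by SDS-PAGE, and gels were imaged for in-gel fluorescence (λex 635 nm, λem 665 nm).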

Assay [5] has the same target. The assay can be described thus: Binding affinity to LMP2/beta1i in human PC3 cells at 30 uM after 4 hrs by gel-fluorescence assay in presence of UK101 treated 1.5 hrs before compound treatment. It counts as cell-based. The settings on record: PC-3. In a few lines: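 PC-3 cells were pretreated for 1.5 h with DMSO or 1 μM competitor, then given 30 μM fluorescent probe for a further 4 h. Cells were washed, lysed, resolved by SDS-PAGE, and gels were imaged for in-gel fluorescence (λex 635 nm, λem 665 nm).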

For assay [6] the target is unchanged. Description: Binding affinity to LMP2/beta1i in human PC3 cells after 4 hrs using typhoon imaging by gel fluorescence assay. The settings on record: PC-3. It counts as cell-based. In short, it runs like this: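 PC-3 cells were treated with probe or DMSO vehicle for 4 h, with an epoxomicin control. Cells were washed in HBSS and lysed on ice for 1 h in NP-40/Triton X-100 buffer with protease inhibitors. Equal protein was run on 12% SDS-PAGE after denaturing at 100°C, and gels were scanned for fluorescence (λex 635 nm, λem 665 nm).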

The target of assay [7] is T2, Proteasome Macropain subunit MB1 (Homo sapiens) (UniProt P28074).
T2 sequence (whole entry): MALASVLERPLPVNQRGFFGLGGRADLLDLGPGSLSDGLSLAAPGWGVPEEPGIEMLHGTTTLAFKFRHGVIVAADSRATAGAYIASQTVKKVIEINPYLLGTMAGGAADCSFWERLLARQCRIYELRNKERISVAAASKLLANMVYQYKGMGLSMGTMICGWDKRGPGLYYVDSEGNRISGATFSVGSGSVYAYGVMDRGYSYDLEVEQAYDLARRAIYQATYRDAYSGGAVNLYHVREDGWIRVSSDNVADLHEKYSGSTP
Description: Binding affinity to LMPX/[…] in human PC3 cells at 10 to 20 uM after 1.5 hrs by Western blotting. It is filed as cell-based. The settings on record: PC-3. In short, it runs like this:
(§1)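 EL4 or PC-3 cells were exposed for 1.5 h to compound, DMSO vehicle, or 1 μM epoxomicin as positive control. Cells were washed in HBSS, lysed on ice for 1 h in non-denaturing NP-40/Triton buffer, and equal protein was resolved on 12% SDS-PAGE and blotted to PVDF. Blots were probed with subunit-specific antibodies and read by ECL. An upward band shift versus DMSO was scored as covalent modification.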

For assay [8], the target named is T3, Proteasome subunit beta type-9 (Mus musculus) (UniProt P28076).
T3 sequence (whole entry): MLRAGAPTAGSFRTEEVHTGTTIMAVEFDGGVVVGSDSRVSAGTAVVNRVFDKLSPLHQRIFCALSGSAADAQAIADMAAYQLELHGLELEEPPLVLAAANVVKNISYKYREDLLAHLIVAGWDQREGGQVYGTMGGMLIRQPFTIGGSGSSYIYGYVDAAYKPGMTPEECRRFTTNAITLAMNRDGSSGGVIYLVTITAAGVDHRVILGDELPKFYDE
Description: Binding affinity to LMP2/beta1i in mouse EL4 cells at 1 uM after 1.5 hrs by Western blotting. It counts as cell-based. In a few lines: as §1
On the technique in general: A western blot detects proteins with antibodies after separation by electrophoresis.

Assay [9] addresses T4, Proteasome subunit beta type-6 (Mus musculus) (UniProt Q60692).
T4 sequence (whole entry): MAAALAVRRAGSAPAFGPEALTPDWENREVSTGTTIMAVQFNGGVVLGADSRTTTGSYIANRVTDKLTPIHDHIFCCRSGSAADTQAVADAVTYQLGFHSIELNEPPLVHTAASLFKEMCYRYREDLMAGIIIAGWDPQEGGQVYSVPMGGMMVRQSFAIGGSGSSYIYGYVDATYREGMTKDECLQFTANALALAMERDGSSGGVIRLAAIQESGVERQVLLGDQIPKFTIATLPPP
Description: Binding affinity to LMPY/beta1 in mouse EL4 cells at 10 uM after 1.5 hrs by Western blotting. It is filed as cell-based. In short, it runs like this: as §1

Assay [10] concerns the target T3, Proteasome subunit beta type-9 (Mus musculus). Description: Binding affinity to LMP2/beta1i in mouse EL4 cells at 5 uM after 1.5 hrs by Western blotting. It is filed as cell-based. In a few lines: as §1
Assay [11] has the same target. The assay can be described thus: Binding affinity to LMP2/beta1i in mouse EL4 cells at 10 uM after 1.5 hrs by Western blotting. It is filed as cell-based. In a few lines: as §1
Assay [12] addresses T5, Proteasome subunit beta type-8 (Homo sapiens) (UniProt P28062).
T5 sequence (whole entry): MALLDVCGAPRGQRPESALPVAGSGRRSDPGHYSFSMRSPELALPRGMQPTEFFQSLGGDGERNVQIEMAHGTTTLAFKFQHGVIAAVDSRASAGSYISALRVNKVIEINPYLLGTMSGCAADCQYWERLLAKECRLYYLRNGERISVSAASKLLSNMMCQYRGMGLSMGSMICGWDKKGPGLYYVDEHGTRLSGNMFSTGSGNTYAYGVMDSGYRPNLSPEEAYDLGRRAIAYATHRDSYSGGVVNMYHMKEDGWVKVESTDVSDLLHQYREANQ
The assay can be described thus: Binding affinity to LMP7/beta5i in human PC3 cells at 10 to 20 uM after 1.5 hrs by Western blotting. It counts as cell-based. The settings on record: PC-3. In short, it runs like this: as §1

The target of assay [13] is T6, Proteasome subunit beta type-8 (Mus musculus) (UniProt P28063).
T6 sequence (whole entry): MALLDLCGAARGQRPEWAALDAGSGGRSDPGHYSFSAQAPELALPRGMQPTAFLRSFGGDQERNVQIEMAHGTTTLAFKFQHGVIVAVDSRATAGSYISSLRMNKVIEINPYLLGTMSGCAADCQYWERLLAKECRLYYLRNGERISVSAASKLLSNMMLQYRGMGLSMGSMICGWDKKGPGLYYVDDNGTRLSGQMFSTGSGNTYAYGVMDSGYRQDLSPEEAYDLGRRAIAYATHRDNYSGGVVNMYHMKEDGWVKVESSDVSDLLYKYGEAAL
Description: Binding affinity to LMP7/beta5i in mouse EL4 cells at 10 uM after 1.5 hrs by Western blotting. It is filed as cell-based. In short, it runs like this: as §1

Assay [14] concerns the target T7, Proteasome subunit beta type-6 (Homo sapiens) (UniProt P28072).
T7 sequence (whole entry): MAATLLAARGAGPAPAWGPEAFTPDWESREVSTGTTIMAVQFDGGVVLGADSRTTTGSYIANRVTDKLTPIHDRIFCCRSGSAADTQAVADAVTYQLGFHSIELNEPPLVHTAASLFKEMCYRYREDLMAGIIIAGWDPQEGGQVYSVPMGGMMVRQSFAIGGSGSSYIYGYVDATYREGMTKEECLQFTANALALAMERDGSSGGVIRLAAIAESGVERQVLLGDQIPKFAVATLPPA
Description: Binding affinity to LMPY/beta1 in human PC3 cells at 10 to 20 uM after 1.5 hrs by Western blotting. It counts as cell-based. The settings on record: PC-3. In a few lines: as §1

In assay [15] the target is T8, Proteasome subunit beta type-5 (Mus musculus) (UniProt O55234).
T8 sequence (whole entry): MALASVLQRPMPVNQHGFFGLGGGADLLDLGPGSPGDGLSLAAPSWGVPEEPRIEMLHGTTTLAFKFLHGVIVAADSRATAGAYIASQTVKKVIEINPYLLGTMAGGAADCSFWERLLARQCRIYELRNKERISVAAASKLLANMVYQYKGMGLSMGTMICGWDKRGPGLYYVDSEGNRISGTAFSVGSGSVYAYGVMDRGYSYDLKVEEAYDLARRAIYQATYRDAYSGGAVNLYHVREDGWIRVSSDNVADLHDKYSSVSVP
The assay can be described thus: Binding affinity to LMPX/[…] in mouse EL4 cells at 10 uM after 1.5 hrs by Western blotting. It counts as cell-based. In short, it runs like this: as §1

Assay [16] addresses T1, Proteasome subunit beta type-9 (Homo sapiens). The assay can be described thus: Binding affinity to LMP2/beta1i in human PC3 cells at 10 to 80 uM after 1.5 hrs by Western blotting. It counts as cell-based. The note with it: PC-3. In a few lines:
as §1

Each structure is given as a SMILES string. Activity calls are given as the source filed them. The calls are words filed in the database; no cut-off is given here.

On to `CCCCCCC(=O)N[C@@H](CCCCNC(=O)CCCCCNC(=O)COc1ccc(/C=C/c2ccc3n2[B-](F)(F)[N+]2=C(c4ccc[nH]4)C=CC2=C3)cc1)C(=O)N[C@@H](CC(C)C)C(=O)[C@@]1(CO[Si](C)(C)C(C)(C)C)CO1`, for which the result in assay [1], in [2], in [3], in [4] and in assay [5] was inactive. In addition, in assay [6], the outcome was Active.

Consider `CCCCCCC(=O)N[C@@H](CCCCNC(=O)OCc1ccccc1)C(=O)N[C@@H](CC(C)C)C(=O)[C@@]1(CO[Si](C)(C)C(C)(C)C)CO1`, for which the result in [7], in assay [8], in [9], in assay [12], in [13] and in assay [14] was inactive. The result in assay [15] was inactive. Further, the outcome in assay [10], in [11] and in assay [16] was Active.
